The results in this text go back to ChEMBL document CHEMBL2216753, “Novel 1,4-benzoxazine and 1,4-benzodioxine inhibitors of angiogenesis” (Eur J Med Chem, 2012).

Calls of active or inactive are those of the source. The calls are words filed in the database; no cut-off is given here.

Usually inhibition stands for the percentage by which the read-out fell short of the control. As a reminder, the IC50 is the concentration that gives 50% inhibition. Read a high IC50 as weaker potency.

The nature of data set [1]: Cytotoxicity against human HMEC1 cells at 100 uM after 3 days by coulter counter method. Type of data set: cell-based. As to conditions: hmec-1, 72 h. In short, it runs like this: (§1)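 Cells seeded at 10,000 cells per cm2; after 16 h, fresh medium with test compound added. Cells trypsinized and counted with a Coulter counter on day 4 (BAEC, HeLa, MCF-7) or day 7 (HMEC-1). Cytotoxicity (cell death) was judged after 3 days in culture. HMEC-1 grown in EGM-2 with supplements and growth factors.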

Data set [2] can be described thus: Cytotoxicity against bovine BAEC cells at 100 uM after 3 days by coulter counter method. Type of data set: cell-based, Bos taurus. As to conditions: cattle, 72 h. Summed up:
as §1

For data set [3], the system named is HeLa. In words: Cytotoxicity against human HeLa cells at 100 uM after 3 days by coulter counter method. The format is cell-based. As to conditions: 72 h. In short, it runs like this: as §1
The test system of data set [4] is MCF7. The data set can be described thus: Cytotoxicity against human MCF7 cells at 100 uM after 3 days by coulter counter method. The format is cell-based. Particulars: mcf7, 72 h. In short, it runs like this: as §1
Data set [5] in a line: Cytotoxicity against human HMEC1 cells at 30 uM after 3 days by coulter counter method. Type of data set: cell-based. Particulars: hmec-1, 72 h. Summed up:
as §1

The nature of data set [6]: Cytotoxicity against bovine BAEC cells at 30 uM after 3 days by coulter counter method. Type of data set: cell-based, Bos taurus. As to conditions: cattle, 72 h. Summed up:
as §1

Data set [7] concerns HeLa. The data set can be described thus: Cytotoxicity against human HeLa cells at 30 uM after 3 days by coulter counter method. The format is cell-based. As to conditions: 72 h. In short, it runs like this: as §1
Data set [8] deals with MCF7. The data set can be described thus: Cytotoxicity against human MCF7 cells at 30 uM after 3 days by coulter counter method. Type of data set: cell-based. As to conditions: mcf7, 72 h. Summed up: as §1
Data set [9] concerns MAEC. The data set can be described thus: Antimigratory activity against mouse MAEC cell migration after 5 hrs by wound closure assay. Type of data set: functional, cell-based. Summed up: (§2)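 Confluent MAEC monolayers wounded with a 1.0-mm wide micropipette tip, then incubated in fresh medium with test compound. Wounds photographed after 5 h and width calculated from digital images. Mean ± SD of 2–4 independent experiments; Student t test, p < 0.05 significant.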

Data set [10] concerns MAEC. The data set can be described thus: Antimigratory activity against mouse MAEC cell migration at 30 uM after 5 hrs by wound closure assay. Type of data set: functional. In short, it runs like this:
as §2

The nature of data set [11]: Antimigratory activity against mouse MAEC cell migration at 10 uM after 5 hrs by wound closure assay. The format is functional. In short, it runs like this:
as §2

Data set [12] deals with HMEC-1. The data set can be described thus: Antiangiogenic activity in human HMEC1 cells assessed as inhibition of tube formation at 10 uM after 4 to 6 hrs by matrigel assay. The format is functional, cell-based. Summed up: (§3)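 HMEC-1 (60,000 cells) seeded on matrigel (10 mg/mL) after 30 min gelling at 37 °C, in DMEM containing test compound; after 4–6 h cells photographed and tubes scored 0 (none) to 3 (maximal, like untreated control). Mean ± SD of 2–4 independent experiments; Student t test, p < 0.05 significant.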

For data set [13], the species on record is Gallus gallus. The data set can be described thus: Antiangiogenic activity in chicken embryo chorioallantoic membrane model at 250 nmol/disc after 3 days. The format is functional, tissue-based.
Data set [14] in a line: Antiproliferative activity against human HMEC1 cells after 7 days by coulter counter method. The format is functional, cell-based. Particulars: HMEC-1, 168 h.
In data set [15] the test system is HeLa. The data set can be described thus: Antiproliferative activity against human HeLa cells after 4 days by coulter counter method. As to conditions: 96 h. Type of data set: functional, cell-based.
The nature of data set [16]: Antiproliferative activity against bovine BAEC cells after 4 days by coulter counter method. Type of data set: functional, cell-based. Particulars: Bos taurus, 96 h.
Data set [17] relates to HMEC-1. The data set can be described thus: Antiangiogenic activity in human HMEC1 cells assessed as inhibition of tube formation at 30 uM after 4 to 6 hrs by matrigel assay. Type of data set: functional, cell-based. Summed up: as §3
Data set [18] has as its system MCF7. The data set can be described thus: Antiproliferative activity against human MCF7 cells after 4 days by coulter counter method. The format is functional, cell-based. Particulars: MCF7, 96 h.
Data set [19] concerns HMEC-1. In words: Antiangiogenic activity in human HMEC1 cells assessed as inhibition of tube formation after 4 to 6 hrs by matrigel assay. The format is functional, cell-based. In short, it runs like this:
as §3

As to `CCOC(=O)CN(Cc1ccc(F)c(F)c1)c1ccc2c(c1)N(C)CC(C)(COc1ccc(C(=N)N)cc1)O2` (stereo not given), the Activity result in data set [1], in data set [2], in data set [3], in [4], in [5] and in data set [6] was “Toxic” throughout. Besides, the Activity entry in data set [7] and in data set [8] was “Toxic” each time. For the same molecule, the inhibition result in [9] was “Dose-dependent effect”. Also, the inhibition result in data set [10], in [13] and in data set [17] was “Active” in each case. Moreover, testing at 10 µM in data set [11] gave an inhibition of 50%. For the same molecule, in data set [12], the inhibition result is “inactive”. The IC50 in data set [14] is 4.2 µM; in data set [15], 4.8 µM; in [16], 4.1 µM; in data set [18], 3.9 µM.

Regarding `CCOC(=O)CN(Cc1ccc(F)cc1)c1ccc2c(c1)N(C)CC(C)(COc1ccc(C(=N)N)cc1)O2` (stereo not given), the Activity result in data set [1], in [2], in data set [3], in data set [4], in data set [5] and in [6] was “Toxic” throughout. Also, the Activity result in data set [7] and in data set [8] was “Toxic” each time. Further, the inhibition result in data set [9] is “Dose-dependent effect”. Further, the inhibition result in [10], in data set [13] and in data set [17] was “Active” each time. Moreover, at 10 µM the inhibition in data set [11] was 50%. Further, in data set [12], the inhibition entry was “inactive”. Further, the IC50 was 6 µM in data set [14], 4.8 µM in [15], 3.8 µM in data set [16] and 4.1 µM in [18].

Regarding `CCOC(=O)C(=O)N(Cc1ccc(F)cc1)c1ccc2c(c1)N(C)CC(C)(COc1ccc(C(=N)N)cc1)O2` (stereo not given), the Activity result was “Toxic” in data set [1]; “Toxic” in [2]; “Toxic” in data set [3]; “Toxic” in data set [4]; “Non-toxic” in [5]; “Non-toxic” in data set [6]. Moreover, the Activity entry in data set [7] and in [8] was “Non-toxic” each time. For the same molecule, the inhibition result in data set [9] and in data set [19] was “Dose-dependent effect” in each case. Also, the inhibition entry in data set [10] and in data set [13] was “Active” throughout. In data set [11], this molecule had an inhibition at 10 µM of 50%. Also, the concentration for half-maximal inhibition (IC50) in [14] turned out to be 8.4 µM; in [15], 14 µM; in data set [16] it was 6.6 µM; in data set [18], 5.5 µM.

As for `CCOC(=O)C(=O)N(Cc1ccc(F)c(F)c1)c1ccc2c(c1)N(C)CC(C)(COc1ccc(C(=N)N)cc1)O2` (stereo not given), the Activity result was “Toxic” in data set [1]; “Toxic” in data set [2]; “Toxic” in data set [3]; “Toxic” in data set [4]; “Non-toxic” in [5]; “Non-toxic” in [6]. Besides, the Activity entry in data set [7] and in data set [8] was “Non-toxic” in each case. Besides, the inhibition result in data set [9] and in data set [19] was “Dose-dependent effect” in each case. Further, the inhibition entry in data set [10] and in data set [13] was “Active” each time. Besides, in data set [11], testing at 10 µM gave an inhibition of 50%. The IC50 in [14] stood at 8.3 µM; in data set [15], 14 µM; in data set [16], 7.4 µM; in data set [18] it was 6.3 µM.
